Reference: paper PMC7164687 (Antiviral research, 2020)
Structures can show the parent of a compound that is named as a salt.

Columns and labels:
HIV-1LAI = assay: microbe, parasite or virus in culture; type: cell-based; conditions: Human immunodeficiency virus 1, MT2, 168 h, read-out: IC50 against HIV-1LAI
[1] = Cytotoxicity assay in PXB cells; type: cell-based; conditions: human
HBVETV^R = HBVETV^R viremia in infected human-liver-chimeric mice; type: in vivo; conditions: for reduction of HBVETV^R viremia, day 14: 14 days, average reduction by day 14; for block of HBVETV^R viremia: once-daily peroral 1 mg/kg/day over 14 days, abstract
Summary of the method: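 uPA/SCID mice with livers repopulated by human hepatocytes, infected with recombinant ETV-resistant HBV clone (L180M/S202G/M204V). Dosing began 7–14 weeks after inoculation: test compound, ETV or saline given intragastrically at 1 mg/kg once daily for 14 days, n=2–4 per group. Serum HBV-DNA (S gene) measured by real-time PCR. Change from day 0 compared by repeated-measures ANOVA, two-tailed, uncorrected.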

HBVWT^Ce = HBVWT^Ce viremia in infected human-liver-chimeric mice; type: in vivo; conditions: for reduction of HBVWT^Ce DNA (viremia), day 14: 14 days, average reduction by day 14
[2] = type: in vivo, human-liver-chimeric mice; conditions: 1 mg/kg/day oral, 14 days, HBV-infected mice
PXB cells = assay: Cytotoxicity assay in PXB cells; type: cell-based; conditions: read-out: CC50 in PXB cells; PXB cells, continuous exposure; mean ± 1 S.D.
HBVWT^D = assay: microbe, parasite or virus in culture; type: cell-based; conditions: Hepatitis B virus, HepG2.2.15, read-out: anti-HBV activity IC50
[3] = tested on: human DNA polymerases, α, β, and γ; conditions: ref Nakata et al., 2007; cited from earlier work
[4] = CC50 in PXB cells, PXB cells, continuous exposure, mean ± 1 S.D.
[5] = 1 mg/kg/day oral, average reduction by 3 days after start

Work on `CC(C)(C)C(=O)OCOP(=O)(COCCn1cnc2c(N)ncnc21)OCOC(=O)C(C)(C)C` [ADV, adefovir dipivoxil] yielded an IC50 (HIV-1LAI) of 660 ± 200 nM and a CC50 [1, 4] of 71500 ± 19300 nM.

Compound `N#C[C@]1(CO)O[C@@H](n2cnc3c(=O)[nH]c(N)nc32)C[C@@H]1O` [CdG, 4’-C-cyano-2’-deoxyguanosine] has an IC50 (HIV-1LAI) of 0.6 ± 0.1 nM and a CC50 [1, 4] of 370 ± 30 nM.

In the case of `C=C1[C@H](CO)[C@@H](O)C[C@@H]1n1cnc2c(=O)[nH]c(N)nc21` [ETV, entecavir], the “reduction of HBVETV^R viremia, day 14” value (HBVETV^R; 1 mg/kg/day oral) is reported as 0.5 log10 copies/mL, the “block of HBVETV^R viremia” value (HBVETV^R) is reported as “only slightly suppressed” and the IC50 (HIV-1LAI) is reported as 1000 ± 400 nM. For the same compound, the “reduction of HBVWT^Ce DNA (viremia), day 14” value (HBVWT^Ce; 1 mg/kg/day oral) was 2.2 log10 copies/mL, the CC50 [1, 4] was 252000 ± 37500 nM and the “changes in serum human albumin levels” value [2] was “no significant differences”.

In the case of `N#C[C@]1(CO)O[C@@H](n2cc(F)c3c(N)ncnc32)C[C@@H]1O` [CdFA, 4’-C-cyano-7-deaza-7-fluoro-2’-deoxyadenosine], the “reduction of HBVETV^R viremia, day 14” value (HBVETV^R; 1 mg/kg/day oral) is reported as 1.2 log10 copies/mL, the “reduction of HBVETV^R viremia, day 3” value (HBVETV^R; [5]) is reported as 0.6 log10 copies/mL and the “block of HBVETV^R viremia” value (HBVETV^R) is reported as 1.2 logs. The IC50 (HIV-1LAI) was 880 ± 10 nM, the “reduction of HBVWT^Ce DNA (viremia), day 14” value (HBVWT^Ce; 1 mg/kg/day oral) was 0.7 log10 copies/mL and the “reduction of HBVWT^Ce DNA (viremia), day 3” value (HBVWT^Ce; [5]) was 0.5 log10 copies/mL. For the same compound, the “block of HBVWT viremia” value (HBVWT^Ce; once-daily peroral 1 mg/kg/day over 14 days, abstract) was 0.7 logs, the CC50 (PXB cells) was 55900 ± 5700 nM and the IC50 (HBVWT^D) was about 26 nM.

In the case of `C#C[C@]1(CO)O[C@@H](n2cnc3c(N)nc(F)nc32)C[C@@H]1O` [EFdA, 4’-ethynyl-2-fluoro-2’-deoxyadenosine], the “inhibition of the activity of human DNA polymerases α, β, and γ” value [3] is listed as “little inhibition”.

For `CC(C)OC(=O)[C@H](C)N[P@](=O)(CO[C@H](C)Cn1cnc2c(N)ncnc21)Oc1ccccc1` [TAF, tenofovir alafenamide], the IC50 (HIV-1LAI) was 4 ± 2 nM and the CC50 [1] was 5700 ± 1900 nM.

Work on `CC(C)OC(=O)OCOP(=O)(CO[C@H](C)Cn1cnc2c(N)ncnc21)OCOC(=O)OC(C)C` [TDF, tenofovir disoproxil fumarate] yielded an IC50 (HIV-1LAI) of 30 ± 10 nM and a CC50 ([1]; PXB cells) of 33400 ± 10900 nM.

In the case of `N#C[C@]1(CO)O[C@@H](n2cnc3c(N)ncnc32)C[C@@H]1O` [CdA, 4’-C-cyano-2’-deoxyadenosine], the IC50 (HIV-1LAI) is reported as 94 ± 4 nM and the CC50 [1, 4] is reported as 5400 ± 1500 nM.

`Nc1ccn([C@@H]2CS[C@H](CO)O2)c(=O)n1` [3TC, lamivudine] showed an IC50 (HIV-1LAI) of 660 ± 150 nM and a CC50 [1, 4] of over 100000 nM.
